Measured values from different studies.
Protocols differ between the studies behind these lines.
Target: PAS domain-containing serine/threonine-protein kinase (PASK, Homo sapiens, UniProt Q96RG2)

test	setting	endpoint	value	Structure (SMILES)
enzyme activity, inhibitor	5 µM	remaining activity	96.3%	O=C(Nc1cnn(-c2csc(C(=O)NC3COC3)c2)c1)Nc1ccccc1Cl
enzyme activity, inhibitor	0.1 µM	inhibition	-0.2%	CC/C(=N\NC(=O)NCc1cccc(O)c1)c1ccc(O)c(C)c1O
enzyme activity, inhibitor	10 µM	remaining activity	98%	CCN(CC)c1ccc(C2=NNC(=O)CC2C)cc1[N+](=O)[O-] (stereo not shown)
cell-free assay	0.5 µM	remaining signal	91.3%	O=C1NC(=O)c2cc(Nc3ccc(F)cc3)c(Nc3ccc(F)cc3)cc21
enzyme activity, inhibitor, radiometric	1 µM	remaining activity	96%	Cc1cnc(NC2CCOCC2)nc1-n1cnc(C(=O)NC(CN)c2cc(F)cc(Cl)c2)c1 (stereo not shown)
enzyme activity, inhibitor	1 µM	inhibition	6%	COc1cc2ncnc(Nc3ccc(Oc4ccccc4)c(C)c3C)c2cc1OC
enzyme activity, inhibitor	5 µM	remaining activity	99.7%	O=C(Nc1cnn(-c2csc(C(=O)NC3COC3)c2)c1)Nc1c(F)cccc1Cl
enzyme activity, inhibitor	0.3 µM	inhibition	-1%	Cc1ccc(Nc2nccc(N(C)c3ccc4c(C)n(C)nc4c3)n2)cc1S(N)(=O)=O
enzyme activity, inhibitor	10 µM	remaining activity	6%	CCCOc1ccc(OC)c(F)c1C(=O)c1ccc(C(=O)N[C@@H]2CNC[C@H]2NC(=O)c2ccc3[nH]ncc3c2)cc1
enzyme activity, inhibitor	10 µM	inhibition	-9%	CNC(=O)c1cc(Oc2ccc(NC(=O)Nc3ccc(Cl)c(C(F)(F)F)c3)cc2)ccn1
enzyme activity, inhibitor	1 µM	inhibition	-16%	CN1CC(Oc2cnc(C#N)cc2-c2ccn3nc(NC(=O)C4CC4)cc3c2)C1
enzyme activity, inhibitor	10 µM	inhibition	19%	CCN(CC)CCNC(=O)c1c(C)[nH]c(/C=C2\C(=O)Nc3ccc(F)cc32)c1C
enzyme activity, inhibitor, radiometric	1 µM	remaining activity	99%	CC(C)(C)c1nc2c(s1)c1nc(N)ncc1c1ccc(NS(=O)(=O)c3c(F)cccc3F)c(F)c12
